From ChEMBL document CHEMBL1687753, “Mitochondrial DNA depletion and respiratory chain activity in primary human subcutaneous adipocytes treated with nucleoside analogue reverse transcriptase inhibitors” (Antimicrob Agents Chemother, 2010)
Activity calls are given as the source filed them. The rule behind the calls is not given here.

How the values were obtained:
[1] = Toxicity in human subcutaneous preadipocytes assessed as decrease of mitochondrial DNA abundance at 3 uM after 60 days by RT-PCR analysis; assay type: cell-based; settings: 1440 h
Procedure, shortened: (§1)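 mtDNA content of differentiated preadipocytes at day 30 or 60 of drug exposure was measured by real-time quantitative PCR with human-specific primers. Absolute copy numbers came from serial dilutions of plasmid standards. Three independent experiments.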

[2] = test system: Homo sapiens; test: Inhibition of electron transport protein complex 1/3 in human subcutaneous preadipocytes at 3 uM after 30 to 60 days by photometric analysis; assay type: cell-based
Procedure, shortened: (§2)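 Pooled primary human abdominal subcutaneous preadipocytes induced to differentiate with drug (DMSO vehicle, ≤0.1%) added at day 0 and kept to day 30 or 60. Cells sonicated twice for 10 s; substrates added to lysates and conversion by complexes I+III, II+III, IV, V and citrate synthase read photometrically at 37°C. Three independent experiments.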

[3] = Toxicity in human subcutaneous preadipocytes assessed as decrease of PPARgamma expression at 0.1 uM after 18 days by RT-PCR analysis; assay type: cell-based; settings: 432 h
Procedure, shortened: (§3)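 Differentiating preadipocytes were harvested at day 18. RNA from three plates was pooled and reverse transcribed, and qRT-PCR was run with 42 cycles of 94/55/72°C. Values were normalized to transferrin receptor or beta-actin by standard curve. Triplicates from three independent experiments.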

[4] = Toxicity in human subcutaneous preadipocytes assessed as decrease of cell cultures at 3 uM after 30 days using oil red O fluorescence staining by conventional fluorescence microscopy; assay type: cell-based; settings: 720 h
Procedure, shortened: (§4)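 On day 30 of differentiation with drug present from day 0, cells were fixed in 10% formalin and stained with 0.21% oil red O. Staining was viewed by fluorescence and light microscopy. For quantification, dye was extracted with isopropanol and read at 495 nm, also adjusted for viable cell number. Five independent experiments.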

[5] = Toxicity in human subcutaneous preadipocytes assessed as decrease of insulin-sensitizing adipokine expression at 3 uM after 30 days by RT-PCR analysis; assay type: cell-based; settings: 720 h
Procedure, shortened: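 Adiponectin mRNA at day 30 was measured by qRT-PCR normalized to transferrin receptor or beta-actin, using pooled RNA and cDNA. Triplicates from three independent experiments.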

[6] = test system: Homo sapiens; test: Inhibition of electron transport protein complex 5 in human subcutaneous preadipocytes at 3 uM after 30 to 60 days by photometric analysis; assay type: cell-based; procedure, shortened: as §2
[7] = Toxicity in human subcutaneous preadipocytes assessed as cell death at 3 uM after 30 days using […]; assay type: cell-based; settings: 720 h
Procedure, shortened: (§5)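 Trypan blue exclusion counted by microscopy at each medium change every fifth day during 30 days of drug exposure in differentiating pooled preadipocytes. Final viability was calculated by excluding the cumulative percentage of dead cells. Five independent experiments.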

[8] = Toxicity in human subcutaneous preadipocytes assessed as triacylglyceride droplets at 3 uM after 30 days using oil red O fluorescence staining by conventional fluorescence microscopy; assay type: cell-based; settings: 720 h
Procedure, shortened: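 Preadipocytes were differentiated with a hormone cocktail (IBMX for the first 7 days, dexamethasone, insulin, indomethacin; high-glucose DMEM for days 0–18), with drug or vehicle present from day 0 to day 30. Cells were fixed in 10% formalin, stained with 0.21% oil red O in 60% isopropanol, and imaged by fluorescence microscopy. Quantification was by isopropanol extraction at 495 nm, optionally adjusted for viable cells.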

[9] = Toxicity in human subcutaneous preadipocytes assessed as decrease of C/EBPalpha expression at 0.1 uM after 18 days by RT-PCR analysis; assay type: cell-based; settings: 432 h; procedure, shortened: as §3
[10] = test system: Homo sapiens; test: Inhibition of electron transport protein complex 2/3 in human subcutaneous preadipocytes at 3 uM after 30 to 60 days by photometric analysis; assay type: cell-based; procedure, shortened: as §2
[11] = Toxicity in human subcutaneous preadipocytes assessed as decrease of adiponectin expression at 3 uM after 30 days by ELISA; assay type: cell-based; settings: 720 h
Procedure, shortened: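 Adiponectin secreted into the medium over days 25 to 30 of drug exposure in differentiating preadipocytes was measured by sandwich ELISA of culture supernatant. Three independent experiments.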

[12] = Toxicity in human subcutaneous preadipocytes assessed as acquisition of adipocyte shape at 3 uM after 30 days using oil red O fluorescence staining by conventional fluorescence microscopy; assay type: cell-based; settings: 720 h; procedure, shortened: as §4
[13] = Toxicity in human subcutaneous preadipocytes assessed as effect on mitochondrial mass at 3 uM after 30 days using […] by flow cytometry analysis; assay type: cell-based; settings: 720 h
[14] = Toxicity in human subcutaneous preadipocytes assessed as decrease of mitochondrial DNA copy number per cell at 3 uM after 60 days by RT-PCR analysis; assay type: cell-based; design: scale not given: the % may be the effect or the level left; settings: 1440 h; procedure, shortened: as §1
[15] = Toxicity in human subcutaneous preadipocytes assessed as decrease of mitochondrial DNA abundance at 3 uM after 30 days by RT-PCR analysis; assay type: cell-based; settings: 720 h; procedure, shortened: as §1
[16] = test system: Homo sapiens; test: Inhibition of electron transport protein complex 4 in human subcutaneous preadipocytes at 3 uM after 30 to 60 days by photometric analysis; assay type: cell-based; procedure, shortened: as §2
[17] = test system: Homo sapiens; test: Inhibition of citrate synthase in human subcutaneous preadipocytes at 3 uM after 30 to 60 days by photometric analysis; assay type: cell-based; procedure, shortened: as §2
[18] = Toxicity in human subcutaneous preadipocytes assessed as effect on mitochondrial membrane potential at 3 uM after 30 days using JC-1 red/green fluorescence dye by flow cytometry analysis; assay type: cell-based; settings: 720 h
Procedure, shortened: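 Pooled primary human subcutaneous preadipocytes (passage ≤4) were differentiated with drug or DMSO vehicle from day 0 and cultured 30 days. Staining with the JC-1 kit was followed by flow cytometry, and the JC-1 red/green fluorescence intensity ratio was used as the membrane potential read-out. CCCP served as the depolarization control. Three independent experiments, means ± SEM.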

[19] = Toxicity in human subcutaneous preadipocytes assessed as decrease of cell viability measured every 5 days at 3 uM after 30 days using […]; assay type: cell-based; settings: 720 h; procedure, shortened: as §5
[20] = Toxicity in fully differentiated human subcutaneous preadipocytes assessed as cell death at 3 uM after 30 days using […] by conventional fluorescence microscopy; settings: 720 h; procedure, shortened: as §5
[21] = Toxicity in human subcutaneous preadipocytes assessed as decrease of C/EBPalpha expression at 3 uM after 18 days by RT-PCR analysis; assay type: cell-based; settings: 432 h; procedure, shortened: as §3
[22] = Toxicity in human subcutaneous preadipocytes assessed as decrease of PPARgamma expression at 3 uM after 18 days by RT-PCR analysis; assay type: cell-based; settings: 432 h; procedure, shortened: as §3

With `Cc1cn([C@H]2C=C[C@@H](CO)O2)c(=O)[nH]c1=O` [STAVUDINE] as the compound, how does the Activity [1] read?
The Activity was “Toxic”.

What about the inhibition [2] of the same compound?
Its inhibition is “inactive”.

And the Activity [3]?
The Activity was “Non-toxic”.

What about the Activity [4] of the same compound?
Its Activity is “Toxic”.

And the Activity [5]?
Its Activity is “Non-toxic”.

What about the inhibition [6] of the same compound?
Its inhibition is “inactive”.

What about the Activity [7] of the same compound?
The Activity was “Toxic”.

And the Activity [8]?
Its Activity is “Non-toxic”.

And the Activity [9]?
The Activity was “Non-toxic”.

And the inhibition [10]?
The inhibition was “inactive”.

And the Activity [11]?
Its Activity is “Non-toxic”.

And the Activity [12]?
The Activity was “Non-toxic”.

What about the Activity [13] of the same compound?
Its Activity is “Non-toxic”.

What about the Activity [14] of the same compound?
Its Activity is 50%.

And the Activity [15]?
Its Activity is “Toxic”.

And the inhibition [16]?
Its inhibition is “inactive”.

And the inhibition [17]?
The inhibition was “inactive”.

What about the Activity [18] of the same compound?
The Activity was “Non-toxic”.

What about the Activity [19] of the same compound?
Its Activity is “Toxic”.

What about the Activity [20] of the same compound?
The Activity was “Toxic”.

What about the Activity [21] of the same compound?
Its Activity is “Non-toxic”.

And the Activity [22]?
The Activity was “Non-toxic”.
